# The list is not random: actives were taken first. Their share in the collection is about 4.6%.
# TAAR1 agonist: human TAAR1 agonism. Q96RJ0. CHO RD-HGA16 TAAR1, Fluo-8 calcium fluorescence; vehicle wells 0%, saturating PEA agonist 100%. activation, % at 3 µM. 0.99% of 360,000 active. AID 624467;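 active means activation above the mean activation of all test compounds in the run plus 3 SD, cut at about 38% in these data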
# Target sequence (Q96RJ0 whole entry, looked up): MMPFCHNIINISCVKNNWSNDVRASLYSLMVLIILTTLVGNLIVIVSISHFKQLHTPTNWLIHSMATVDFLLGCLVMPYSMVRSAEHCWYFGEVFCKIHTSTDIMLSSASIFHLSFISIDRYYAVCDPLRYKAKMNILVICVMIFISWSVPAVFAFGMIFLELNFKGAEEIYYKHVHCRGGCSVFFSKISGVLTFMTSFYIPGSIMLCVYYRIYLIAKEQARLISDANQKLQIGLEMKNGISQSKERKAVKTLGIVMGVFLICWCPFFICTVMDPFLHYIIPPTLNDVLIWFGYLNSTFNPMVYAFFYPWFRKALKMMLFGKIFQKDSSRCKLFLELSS
#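 Repeats: no replicates (n 1) | Material: CHO-derived RD-HGA16 cells with stable Gα16 and human TAAR1 | Technique: Kinetic Fluo-8 calcium fluorescence | Schedule: 17-24 h seeding, 75 min 37 °C dye, 30 min RT | Evaluation: % activation from peak over basal fluorescence ratio, DMSO-to-PEA scaled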
# GPR7 antagonist: human neuropeptides B/W receptor 1 antagonism; P48145; GPR7-expressing cells, fluorescence antagonist assay; inhibition, % at 4.4 µM; 1.1% of 290,000 active; AID 1861; in the data active means inhibition above about 16%, passing the limit was not always enough;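 further: cells stimulated with the agonist NPW; 0% = agonist with vehicle and 100% = vehicle without agonist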
# Target sequence (P48145 whole entry, looked up): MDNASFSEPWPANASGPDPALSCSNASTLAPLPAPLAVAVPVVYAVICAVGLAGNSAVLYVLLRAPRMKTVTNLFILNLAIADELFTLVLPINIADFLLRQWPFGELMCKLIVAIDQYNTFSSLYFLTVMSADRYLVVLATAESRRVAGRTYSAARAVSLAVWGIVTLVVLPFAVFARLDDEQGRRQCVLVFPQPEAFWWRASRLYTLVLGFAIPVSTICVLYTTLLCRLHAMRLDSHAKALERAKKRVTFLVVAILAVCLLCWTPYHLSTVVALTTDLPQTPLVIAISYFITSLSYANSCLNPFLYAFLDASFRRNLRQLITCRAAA
# OX1R antag-1: human HCRTR1 antagonism. O43613. CHO/OX1R cells, Fluo-8 calcium fluorescence, orexin A. inhibition, % at 5 µM. 0.43% of 330,000 active;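 active means inhibition above its plate's threshold, mean inhibition of all tested compounds on the plate plus 3 SD, cut at about 37% in these data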;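 further: 0% = orexin A challenge wells and 100% = SB-334867-A antagonist wells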
# TAAR1 antag: antagonists of human TAAR1; Q96RJ0; CHO RD-HGA16 TAAR1, Fluo-8 calcium fluorescence, antagonist; inhibition, % at 3 µM; 1.5% of 360,000 active; AID 624466;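 active means inhibition above a per-plate cutoff, the mean inhibition of test compounds on that plate plus 3 SD, cut at about 49% in these data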;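 further: 0% = DMSO plus EC80 beta-PEA response and 100% = DMSO alone without agonist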
#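 Test system: hTAAR1-expressing CHO RD-HGA16 cells, Gα16-coupled; Probe or stimulus: EC80 β-phenethylamine stimulus; Compound dosing: single nominal final test compound concentration of 3 µM; Timing: 140 s kinetic read after compound, 140 s after agonist; Signal: Fluo-8 calcium-sensitive fluorescence; Measure: % inhibition of agonist calcium response; Controls: DMSO and EC80 PEA controls.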
# OX1R antag-2: blocks the human orexin 1 receptor | O43613 | 1.8% of 330,000 active | OX1R-expressing cells, FRET antagonist read-out | inhibition, % at 6.6 µM; in the data active means inhibition mostly above about 38%, no sharp cut-off; inactive means mostly below about 40%;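 further: 0% = agonist challenge alone and 100% = reference antagonist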
# CHO parental Ca: counter-screen: ATP calcium response change in parental CHO cells; inhibition, % at 5.6 µM; 0.63% of 330,000 active; AID 463079; parental CHO-K1, ATP-induced calcium, Fluo-8 fluorescence;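 active means inhibition above that plate's mean sample inhibition plus 3 SD, cut at about 26% in these data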;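 further: 0% = ATP-challenged DMSO wells and 100% = DMSO wells without ATP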
#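 Measured by: calcium-sensitive Fluo-8 fluorescence / Test system: CHO parental line / Controls: ATP-challenged DMSO wells low, unchallenged DMSO wells high / Measure: % inhibition / Compound: single nominal dose of 5.6 µM per compound / Replicates: single well per compound, no replicates / Reagent: ATP as calcium-mobilizing challenge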
# TAAR1 ag confirm: human TAAR1 agonism, confirmed; shares compounds with TAAR1 agonist; CHO RD-HGA16 TAAR1, Fluo-8 calcium fluorescence; scaled: DMSO 0%, maximal phenethylamine 100%; activation, % at 3 µM; 82% of 2,400 active;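 active means activation above a cutoff set at the run's mean compound activation plus 3 SD, cut at about 39% in these data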
# Ga16 nonsel ag: nonselective agonism, TAAR1 counter-screen; CHO-Ga16 parental, Fluo-8 calcium fluorescence; normalized to maximal ATP response, DMSO zero; 50% of 2,400 active; activation, % at 3 µM; shares compounds with TAAR1 agonist;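 active means activation above the run cutoff, the mean activation over all tested wells plus 3 SD, cut at about 12% in these data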;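 further: 0% = DMSO wells and 100% = maximal ATP response on the peak over basal ratio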
# TAAR1 desensitize: TAAR1 response desensitization, agonist counter-screen. inhibition, % at 3 µM. shares compounds with TAAR1 agonist. CHO RD-HGA16 hTAAR1, Fluo-8 calcium, beta-PEA response inhibition. AID 651951. 46% of 2,400 active;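 active means inhibition above the run cutoff, the mean inhibition of all test compounds plus 3 SD, cut at about 49% in these data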;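 further: beta-PEA stimulus applied at its EC80; loss of beta-PEA calcium signal after compound pretreatment read as receptor desensitization; 0% = DMSO with beta-PEA at EC80 and 100% = DMSO alone without agonist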
# Ga16 nonsel ant: nonselective Ga16 antagonist in TAAR1 agonist counter-screen; shares compounds with TAAR1 agonist; CHO-Ga16 ATP-induced calcium, Fluo-8 fluorescence; inhibition, % at 3 µM; 39% of 2,400 active; AID 651952;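 active means inhibition above the plate's mean compound inhibition plus 3 SD, computed per plate, cut at about 22% in these data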;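 further: 0% = EC80 ATP with DMSO and 100% = DMSO wells without ATP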
# Active calls of the source: *; · = no result shown.
SMILES,TAAR1 agonist,GPR7 antagonist,OX1R antag-1,TAAR1 antag,OX1R antag-2,CHO parental Ca,TAAR1 ag confirm,Ga16 nonsel ag,TAAR1 desensitize,Ga16 nonsel ant
COc1ccc(C2(C)NC(=O)N(CC(=O)c3cc(C)n(C4CC4)c3C)C2=O)cc1 (stereo not given),137*,·,52*,83*,4,26,104*,50*,48,26*
Oc1ccc(/C=N/Nc2ccnc3cc(Cl)ccc23)c(O)c1O,8,-10,-24,3,3,-10,·,·,·,·
COC(=O)c1sccc1S(=O)(=O)Nc1ccc(C(O)(C(F)(F)F)C(F)(F)F)cc1,169*,·,·,103*,·,·,142*,113*,103*,84*
O=C(NNC(=S)NC(=O)c1ccccc1)c1ccc([N+](=O)[O-])cc1,64*,4,-10,27,4,-3,70*,46*,19,22*
O=C(N[C@H](C(=O)N1CCC[C@H]1C(=O)NCCc1ccccc1Cl)C1CCCCC1)C1CC1,46*,·,·,34,·,·,73*,1,78*,6
CCN(CC)S(=O)(=O)c1cc(NC(=O)CCc2c(C)noc2C)ccc1C,2,·,15,-4,22,-12,·,·,·,·
Cn1ccnc1CN1CCCCC1C(=O)Nc1ccc(Oc2cccnc2)cc1 (stereo not given),1,8,-3,-8,9,-9,·,·,·,·
Cc1cc(C)c(NC(=O)CSc2nccn2C)c(C)c1,1,-10,2,8,17,-14,·,·,·,·
COc1ccc(C(C(=O)Nc2ccc(F)cc2)N2CCN(CC(=O)N3CCCC3)CC2)cc1 (stereo not given),-1,·,·,-2,·,·,·,·,·,·
Oc1c(C(c2ccccc2)N2CCc3ccccc3C2)sc2ncnn12 (stereo not given),65*,-10,-11,-13,5,0,61*,0,26,12
O=C(N/N=C/c1ccccn1)c1ccc(Cl)cc1,6,-17,-4,-21,22,0,·,·,·,·
CC(C)c1ccc(CC(=O)N2CCC2(C)C(=O)Nc2cnc3ccccc3c2)cc1 (stereo not given),5,·,·,17,·,·,·,·,·,·
Cc1cccc(/C=C/C(=O)c2ccc([N+](=O)[O-])o2)c1,37,·,-2,33,12,-12,·,·,·,·
Cc1nc(NC(=O)c2ccccc2)sc1-c1csc(NCCc2ccccc2)n1,64*,6,-6,48,21,-7,61*,21*,58*,34*
O=C(N/N=C/c1ccc(OCc2ccc(F)cc2)cc1)c1ccccc1,43*,-2,0,5,26,4,18,3,-1,0
O=C1C(SCCO)=C(SCCO)C(=O)c2ccccc21,67*,·,47*,84*,67*,48*,71*,49*,83*,74*
CN(C(=O)COC(=O)c1ccc2c(c1)OCO2)c1c(N)n(Cc2ccccc2)c(=O)[nH]c1=O,4,·,-21,-43,11,-5,·,·,·,·
CCOc1nc2cnccc2n(CC(=O)Nc2cccc(C)c2)c1=O,2,1,-8,-8,11,-9,·,·,·,·
CC(C)(C)NCCOCCOc1ccc(Cl)cc1C(C)(C)C,5,9,-19,7,7,-7,·,·,·,·
CC(=O)Nc1ccc(-c2cn3c(n2)SCC3)cc1,6,-11,0,-14,-4,0,·,·,·,·
NC(=O)c1cc(Cl)ccc1OCC(=O)Nc1ccc2c(c1)OCO2,3,·,-9,17,7,-17,·,·,·,·
Cc1ccccc1OCCCN1CCC(C(O)(c2ccccc2)c2ccccc2)CC1,37*,·,·,34,·,·,51*,19*,38,26*
CNc1ncnc2c1ncn2[C@H]1CN(CCc2ccccc2)C[C@@H](CO)O1,21,·,·,-20,·,·,·,·,·,·
FC(F)(F)c1cc(-c2ccco2)nc(NCCc2ccccc2)n1,55*,-12,-41,11,8,-27,83*,1,34,9
CN1C(=O)C2CN(CCc3ccccc3)CNC2N(C)C1=O (stereo not given),·,-1,-9,·,6,-10,·,0,·,-3
SMILES,TAAR1 agonist,GPR7 antagonist,OX1R antag-1,TAAR1 antag,OX1R antag-2,CHO parental Ca,TAAR1 ag confirm,Ga16 nonsel ag,TAAR1 desensitize,Ga16 nonsel ant
COc1ccc(-c2ccc(C(=O)Nc3ccc(Cl)cc3)c3occc23)c(C)c1,1,·,·,5,·,·,·,·,·,·
Cc1cc(C)cc(OCCCN2CCC(C(O)(c3ccccc3)c3ccccc3)CC2)c1,25,·,·,30,·,·,·,·,·,·
COc1cc(OC)nc(Nc2nc(C(N)Cc3ccc(F)cc3)cs2)n1 (stereo not given),56*,·,·,14,·,·,63*,38*,36,34*
Cc1nn(-c2ccccc2)c(C)c1/C=N/n1c(-c2ccncc2)n[nH]c1=S,47*,-13,-24,-6,17,-18,93*,18*,24,-5
CCN(CC)S(=O)(=O)c1cc(C(=O)Nc2cccnc2Cl)ccc1Cl,4,-2,-22,5,40,6,·,·,·,·
COc1ccc(NC(=O)N2CCc3ccccc3C2)cc1OC,59*,-16,-10,-14,4,-1,66*,3,12,1
